Data set [1] concerns Staphylococcus aureus. The data set can be described thus: Antimicrobial activity against Staphylococcus aureus ATCC 29213 by broth macrodilution method. Format: functional. In a few lines: (§1)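 Broth macrodilution MIC in Mueller Hinton broth following CLSI guidelines. Inoculum was prepared by direct colony suspension from an 18−20 h tryptic soy agar plate.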
For data set [2], the system named is Staphylococcus aureus. The experiment in a line: Antimicrobial activity against Staphylococcus aureus ATCC 29213 at 0.5 times MIC measured after 17 passages by multistep passage drug resistance selection study relative to wild type Staphylococcus aureus ATCC 29213 before passage. Format: functional. Summed up:
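Multipassage selection in S. aureus ATCC29213 across an eight-concentration dilution series. Growth was read after 20−22 h. Bacteria growing at 0.5 × MIC were repassaged into a fresh series, 17 passages in total. Resistance was defined as a more than 4-fold rise over the initial MIC.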

Data set [3] deals with Staphylococcus aureus. The experiment in a line: Antimicrobial activity against Staphylococcus aureus ATCC 29213 infected in mouse cornea infection model assessed as reduction in viable bacterial count at 0.3% solution applied topically 5 times/day dosed 1 day after infection relative to control. Format: functional. Summed up:
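Mouse cornea given three superficial 1 mm scratches on one eye under ketamine/xylazine, then 10 μL of S. aureus ATCC 29213 suspension (1 × 10^8 CFU/mL in USP phosphate buffer) applied topically. Treated topically 5 times/day from day 1 postinfection; PBS negative control; 4 mice/group killed on days 1, 2 and 3. Corneas homogenized in 0.9% NaCl with 0.25% BSA, plated in duplicate on TSA (48 h, 35 °C); log10 CFU/cornea.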

The subject of data set [4] is Staphylococcus aureus. The data set can be described thus: Antimicrobial activity against methicillin resistant Staphylococcus aureus DM21455 in absence of 4% BSA by broth macrodilution method. Format: functional. In a few lines: as §1
In data set [5] the test system is Staphylococcus aureus. The data set can be described thus: Antimicrobial activity against methicillin resistant Staphylococcus aureus DM21455 in presence of 4% BSA by broth macrodilution method. Format: functional. In a few lines:
(§2)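 MIC by CLSI broth macrodilution in Mueller Hinton broth, with BSA added to the bacterial suspension at a final 4% w/v. Inoculum was made by direct colony suspension from an 18−20 h tryptic soy agar plate.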

The test system of data set [6] is Staphylococcus aureus. The data set can be described thus: Antimicrobial activity against Staphylococcus aureus ATCC 29213 in presence of 4% BSA by broth macrodilution method. Format: functional. Summed up: as §2
The subject of data set [7] is Staphylococcus aureus. The data set can be described thus: Antimicrobial activity against Staphylococcus aureus ATCC 29213 in absence of 4% BSA by broth macrodilution method. Format: functional. In a few lines:
as §1

A short description of data set [8]: Induction of hemolysis in New Zealand white rabbit RBC after 1 hr. The conditions noted are these: New Zealand white, red blood cells (RBC). Format: cell-based, Oryctolagus cuniculus, Erythrocyte. Summed up:
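Fresh red blood cells isolated from New Zealand white rabbits. Lysis measured over a compound concentration series; HC50 taken as the concentration lysing 50% of RBCs.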

Data set [9] is described as follows: Retention time of the compound. Format: physicochemical. In a few lines:
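Reverse-phase HPLC of 20 μL injections of a 10 μg/mL sample at 1 mL/min. Gradient: 5−55% ACN over 5 min, then 55−95% over 15 min.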

Data set [10] can be described thus: Selectivity index, ratio of HC50 for induction of hemolysis in New Zealand white rabbit RBC to MIC for Staphylococcus aureus DM09809R.
Data set [11] is described as follows: Selectivity index, ratio of HC50 for induction of hemolysis in New Zealand white rabbit RBC to MIC for Bacillus cereus ATCC 11778.
In data set [12] the test system is Staphylococcus aureus. The data set can be described thus: Antimicrobial activity against methicillin resistant Staphylococcus aureus DM09809R by broth macrodilution method. Format: functional. Summed up:
as §1

Data set [13] in a line: Selectivity index, ratio of HC50 for induction of hemolysis in New Zealand white rabbit RBC to MIC for Staphylococcus aureus DM4001.
In data set [14] the test system is Staphylococcus aureus. The experiment in a line: Antimicrobial activity against methicillin resistant Staphylococcus aureus DM21455 by broth macrodilution method. Format: functional. In a few lines:
as §1

The subject of data set [15] is Staphylococcus aureus. The experiment in a line: Antimicrobial activity against Staphylococcus aureus DM4001 by broth macrodilution method. Format: functional. Summed up: as §1
Data set [16] in a line: Selectivity index, ratio of HC50 for induction of hemolysis in New Zealand white rabbit RBC to MIC for Staphylococcus aureus DM21455.
For data set [17], the system named is Bacillus cereus. The experiment in a line: Antimicrobial activity against Bacillus cereus ATCC 11778 by broth macrodilution method. Format: functional. Summed up:
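CLSI broth macrodilution in Mueller Hinton broth. Inoculum was made by direct colony suspension from colonies on an 18−20 h tryptic soy agar plate. The value is the MIC.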

In brackets after ≈: the same amount, converted by molar mass.

The record followed here is ChEMBL document CHEMBL3414569, “Amino acid modified xanthone derivatives: novel, highly promising membrane-active antimicrobials for multidrug-resistant Gram-positive bacterial infections” (J Med Chem, 2015).

The MIC is the lowest concentration that inhibits growth of the organism. As usually defined, the HC50 is the concentration giving 50% haemolysis. Read a low HC50 as more damage to red cells.

Compound `COc1c(N2CCNC(C)C2)c(F)cc2c(=O)c(C(=O)O)cn(C3CC3)c12` (configuration not stated) [GATIFLOXACIN] had an MIC in data set [1] of 0.1 µg/mL (≈ 0.266 µM). In addition, the values for the Ratio in data set [2] and in data set [3] were 64 and 2.06, respectively.
As for `CCCCCCCCCC(=O)N[C@@H](Cc1c[nH]c2ccccc12)C(=O)N[C@H](CC(N)=O)C(=O)N[C@@H](CC(=O)O)C(=O)N[C@@H]1C(=O)NCC(=O)N[C@@H](CCCN)C(=O)N[C@@H](CC(=O)O)C(=O)N[C@H](C)C(=O)N[C@@H](CC(=O)O)C(=O)NCC(=O)N[C@H](CO)C(=O)N[C@@H]([C@H](C)CC(=O)O)C(=O)N[C@@H](CC(=O)c2ccccc2N)C(=O)O[C@@H]1C`, the MIC in data set [4] was 0.39 µg/mL (≈ 0.241 µM); in [5], 6.25 µg/mL; in [6], 6.25 µg/mL; in data set [7], 0.39 µg/mL (≈ 0.241 µM).
On to `CCOC(=O)[C@H](CCCNC(=N)N)NC(=O)COc1cc2oc3cc(OCC(=O)N[C@@H](CCCNC(=N)N)C(=O)OCC)c(OC)c(CC=C(C)C)c3c(=O)c2c(O)c1CC=C(C)C`, for which the 50% haemolytic concentration (HC50) at 1 h in [8] was found to be 56 µg/mL. In data set [9], this compound yielded a Retention_time of 8.38 min. Moreover, the Selectivity Index in [10] worked out at 5; in [11], 5; in data set [13], 9; in [16], 9. The MIC in data set [12] was 12 µg/mL (≈ 13.4 µM); in data set [14], 6 µg/mL (≈ 6.7 µM); in data set [15], 6 µg/mL (≈ 6.7 µM); in [17] it was 12 µg/mL (≈ 13.4 µM).
In turn, `COc1c(OCC(=O)N[C@@H](CCCNC(=N)N)C(N)=O)cc2oc3cc(OCC(=O)N[C@@H](CCCNC(=N)N)C(N)=O)c(CC=C(C)C)c(O)c3c(=O)c2c1CC=C(C)C` yielded an HC50 at 1 h in data set [8] of 128 µg/mL. In [9], the Retention_time amounted to 7.4 min. The Selectivity Index in [10] was 13; in data set [11], 13; in data set [13], 13; in [16], 128. Besides, the minimum inhibitory concentration (MIC) in data set [12] was 6 µg/mL (≈ 7.17 µM); in [14] it was 1 µg/mL (≈ 1.19 µM); in data set [15] it was 6 µg/mL (≈ 7.17 µM); in data set [17], 6 µg/mL (≈ 7.17 µM).
